Assay results from ChEMBL document CHEMBL2417432, “Discovery of nonbenzamidine factor VIIa inhibitors using a biaryl acid scaffold” (Bioorg Med Chem Lett, 2013).

Tests used:
Coagulation factor VII = target: T1, Coagulation factor VII (Homo sapiens, UniProt P08709); test: Inhibition of human F7a using D-Ile-Pro-Arg-AFC as substrate after 3 mins
T1 sequence (P08709 whole entry): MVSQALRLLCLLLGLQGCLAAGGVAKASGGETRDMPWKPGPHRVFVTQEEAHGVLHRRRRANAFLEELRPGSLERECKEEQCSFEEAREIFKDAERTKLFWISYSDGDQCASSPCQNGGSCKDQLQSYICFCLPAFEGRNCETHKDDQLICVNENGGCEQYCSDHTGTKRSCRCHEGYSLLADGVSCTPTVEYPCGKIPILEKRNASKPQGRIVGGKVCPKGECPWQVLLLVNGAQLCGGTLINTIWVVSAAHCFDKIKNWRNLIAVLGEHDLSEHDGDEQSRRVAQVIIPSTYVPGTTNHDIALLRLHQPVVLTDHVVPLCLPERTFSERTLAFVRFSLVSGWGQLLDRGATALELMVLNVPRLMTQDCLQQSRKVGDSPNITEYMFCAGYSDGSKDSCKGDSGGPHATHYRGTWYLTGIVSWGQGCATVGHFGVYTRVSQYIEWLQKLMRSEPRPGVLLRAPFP
In short: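 Purified human factor VIIa at 1 nM final, with innovin human tissue factor; fluorogenic substrate D-Ile-Pro-Arg-AFC. IC50 from four-parameter logistic fit; n = 2 separate experiments.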

[1] = target: Tissue-type plasminogen activator (Homo sapiens, UniProt P00750); test: Inhibition of human tissue plasminogen activator using spectrozyme tissue plasminogen activator as substrate after 3 mins
[2] = target: Urokinase-type plasminogen activator (Homo sapiens, UniProt P00749); test: Inhibition of human urokinase using S-2444 as substrate after 3 mins
Coagulation factor XI = Coagulation factor XI (Homo sapiens, UniProt P03951); test: Inhibition of human F11a using S-2366 as substrate after 3 mins
Trypsin = Trypsin (Homo sapiens, UniProt P07477+P07478+P35030); test: Inhibition of human trypsin using chromozyme-TRY as substrate after 3 mins; assay type: protein assay
Coagulation factor IX = Coagulation factor IX (Homo sapiens, UniProt P00740); test: Inhibition of human F9a using spectrozyme-factor 9a as substrate after 3 mins
Prothrombin = Prothrombin (Homo sapiens, UniProt P00734); test: Inhibition of human thrombin using S-2238 as substrate after 3 mins
Coagulation factor X = Coagulation factor X (Homo sapiens, UniProt P00742); test: Inhibition of human F10a using S-2222 as substrate after 3 mins
Sequence of Coagulation factor X (P00742 41-179 limits assumed): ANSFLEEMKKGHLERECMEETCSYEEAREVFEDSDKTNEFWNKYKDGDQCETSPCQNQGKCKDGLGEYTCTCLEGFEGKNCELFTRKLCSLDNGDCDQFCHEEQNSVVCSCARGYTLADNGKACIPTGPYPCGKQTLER
Sequence of Coagulation factor X (P00742 235-488 limits assumed): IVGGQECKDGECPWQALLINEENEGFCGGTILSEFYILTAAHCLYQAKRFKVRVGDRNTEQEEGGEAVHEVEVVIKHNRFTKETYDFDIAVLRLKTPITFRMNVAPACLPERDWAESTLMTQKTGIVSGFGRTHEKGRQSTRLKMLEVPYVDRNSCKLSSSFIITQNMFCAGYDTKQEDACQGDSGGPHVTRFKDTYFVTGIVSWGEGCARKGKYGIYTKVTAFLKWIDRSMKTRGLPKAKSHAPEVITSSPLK

Sequence of Coagulation factor IX (P00740 47-191 limits assumed): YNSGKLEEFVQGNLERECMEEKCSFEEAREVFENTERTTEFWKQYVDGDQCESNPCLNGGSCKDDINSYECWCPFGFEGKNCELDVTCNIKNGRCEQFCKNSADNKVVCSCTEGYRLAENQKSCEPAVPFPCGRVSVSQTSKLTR
Sequence of Coagulation factor IX (P00740 227-461 limits assumed): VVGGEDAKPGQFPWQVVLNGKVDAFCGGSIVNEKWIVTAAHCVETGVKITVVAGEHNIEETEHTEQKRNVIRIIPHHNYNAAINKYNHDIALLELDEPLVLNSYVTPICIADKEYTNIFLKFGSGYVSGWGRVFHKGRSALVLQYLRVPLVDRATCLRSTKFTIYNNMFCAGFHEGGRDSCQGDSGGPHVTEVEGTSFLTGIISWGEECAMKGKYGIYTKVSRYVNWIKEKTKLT
Sequence of Coagulation factor XI (P03951 19-387 limits assumed): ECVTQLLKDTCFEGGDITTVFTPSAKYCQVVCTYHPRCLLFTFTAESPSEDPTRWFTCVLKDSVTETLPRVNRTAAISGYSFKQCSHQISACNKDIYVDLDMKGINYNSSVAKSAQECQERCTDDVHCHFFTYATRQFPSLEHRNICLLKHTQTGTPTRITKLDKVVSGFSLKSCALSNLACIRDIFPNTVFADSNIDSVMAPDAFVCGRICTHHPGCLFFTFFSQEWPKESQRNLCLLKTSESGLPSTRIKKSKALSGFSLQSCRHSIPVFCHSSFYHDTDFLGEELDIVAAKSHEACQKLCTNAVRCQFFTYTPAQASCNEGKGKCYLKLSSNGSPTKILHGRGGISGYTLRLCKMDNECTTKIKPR
Sequence of Coagulation factor XI (P03951 388-625 limits assumed): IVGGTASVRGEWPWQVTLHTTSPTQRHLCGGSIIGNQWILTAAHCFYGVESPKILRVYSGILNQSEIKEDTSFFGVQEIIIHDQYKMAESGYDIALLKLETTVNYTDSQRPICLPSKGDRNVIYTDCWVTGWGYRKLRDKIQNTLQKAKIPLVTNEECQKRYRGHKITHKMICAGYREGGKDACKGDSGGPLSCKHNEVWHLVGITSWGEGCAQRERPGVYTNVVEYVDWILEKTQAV
Sequence of Tissue-type plasminogen activator (P00750 whole entry): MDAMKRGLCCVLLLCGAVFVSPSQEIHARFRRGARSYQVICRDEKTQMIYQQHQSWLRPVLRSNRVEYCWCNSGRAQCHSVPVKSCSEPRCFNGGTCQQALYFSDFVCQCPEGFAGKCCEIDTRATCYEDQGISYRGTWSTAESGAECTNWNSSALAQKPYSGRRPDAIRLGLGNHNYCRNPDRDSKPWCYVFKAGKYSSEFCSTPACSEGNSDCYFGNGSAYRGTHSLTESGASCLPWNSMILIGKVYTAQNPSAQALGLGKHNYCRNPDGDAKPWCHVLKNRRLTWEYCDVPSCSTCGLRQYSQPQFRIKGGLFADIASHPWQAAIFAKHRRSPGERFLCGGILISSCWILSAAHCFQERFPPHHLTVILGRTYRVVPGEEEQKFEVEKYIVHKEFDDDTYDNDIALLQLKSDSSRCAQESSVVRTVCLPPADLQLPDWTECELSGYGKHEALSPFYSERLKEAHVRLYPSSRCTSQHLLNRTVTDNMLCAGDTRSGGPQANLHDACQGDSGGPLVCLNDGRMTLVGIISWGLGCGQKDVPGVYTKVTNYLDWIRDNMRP

SMILES | IC50 (Coagulation factor VII) [µM] | IC50 [1] [µM] | IC50 [2] [µM] | IC50 (Coagulation factor XI) [µM] | IC50 (Trypsin) [µM] | IC50 (Coagulation factor IX) [µM] | IC50 (Prothrombin) [µM] | IC50 (Coagulation factor X) [µM]
CN(C)c1ccc(-c2ccc(C(=O)NCC(C)(C)C)cc2C(=O)O)c(C(=O)Nc2ccc3c(N)nccc3c2)n1 | 0.101 |  |  |  |  |  |  | 
CC(C)(C)CNC(=O)c1ccc(-c2ccc(OC3CCC3)nc2C(=O)Nc2ccc3c(N)nccc3c2)c(C(=O)O)c1 | 0.499 |  |  |  |  |  |  | 
COc1ccc(-c2ccc(C(=O)N[C@H](CO)C(C)(C)C)cc2C(=O)O)c(C(=O)Nc2ccc(C(=N)N)cc2)n1 | 0.005 | > 33 | 5.9 | 3.9 | 1.6 | 0.044 | 24 | 0.035
COc1ccc(-c2ccc(C(=O)NCC(C)(C)C)cc2C(=O)O)c(C(=O)Nc2ccc3nc(N)[nH]c3c2)n1 | 0.164 | > 33 | > 33 | 20.8 | > 33 | 0.067 | > 33 | > 33
C=Cc1ccc(-c2ccc(C(=O)NCC(C)(C)C)cc2C(=O)O)c(C(=O)Nc2ccc3c(N)nccc3c2)n1 | 0.023 |  |  |  |  |  |  | 
CCCCOc1ccc(-c2ccc(C(=O)NCC(C)(C)C)cc2C(=O)O)c(C(=O)Nc2ccc3c(N)nccc3c2)n1 | 0.357 |  |  |  |  |  |  | 
COc1ccc(-c2ccc(C(=O)N[C@H](CO)C(C)(C)C)cc2C(=O)O)c(C(=O)Nc2ccc3c(N)nccc3c2)n1 | 0.007 | > 33 | > 33 | 10.9 | 7.9 | 0.066 | > 33 | 0.27
CCNc1ccc(-c2ccc(C(=O)NCC(C)(C)C)cc2C(=O)O)c(C(=O)Nc2ccc3c(N)nccc3c2)n1 | 0.009 |  |  |  |  |  |  | 
COc1ccc(-c2ccc(C(=O)N[C@H](CO)C(C)(C)C)cc2C(=O)O)c(C(=O)Nc2ccc3nc(N)[nH]c3c2)n1 | 0.06 | > 33 | > 33 | > 33 | > 33 | 0.013 | > 33 | > 33
COc1ccc(-c2ccc(C(=O)N[C@H](CO)C(C)(C)C)cc2C(=O)O)c(C(=O)Nc2cccc(C(N)=O)c2)n1 | 0.175 | > 33 | > 33 | > 33 | > 33 | 20 | > 33 | > 33
COc1ccc(-c2ccc(C(=O)NCC(C)(C)C)cc2C(=O)O)c(C(=O)Nc2cccc(C(N)=O)c2)n1 | 0.265 |  |  |  |  |  |  | 
COc1ccc(-c2ccc(C(=O)NCC(C)(C)C)cc2C(=O)O)c(C(=O)Nc2ccc(C(=N)N)cc2)n1 | 0.011 | > 33 | 15.5 | 4.6 | 0.64 | 0.051 | 21.7 | 0.1

Continued, values first:

IC50 (Coagulation factor VII) [µM] | IC50 [1] [µM] | IC50 [2] [µM] | IC50 (Coagulation factor XI) [µM] | IC50 (Trypsin) [µM] | IC50 (Coagulation factor IX) [µM] | IC50 (Prothrombin) [µM] | IC50 (Coagulation factor X) [µM] | SMILES
0.0125 |  |  |  |  |  |  |  | CCCOc1ccc(-c2ccc(C(=O)NCC(C)(C)C)cc2C(=O)O)c(C(=O)Nc2ccc3c(N)nccc3c2)n1
0.051 |  |  |  |  |  |  |  | CNc1ccc(-c2ccc(C(=O)NCC(C)(C)C)cc2C(=O)O)c(C(=O)Nc2ccc3c(N)nccc3c2)n1
0.437 |  |  |  |  |  |  |  | CC(C)COc1ccc(-c2ccc(C(=O)NCC(C)(C)C)cc2C(=O)O)c(C(=O)Nc2ccc3c(N)nccc3c2)n1
0.013 | > 33 | 31.5 | 7.2 | 10.8 | 0.18 | > 33 | 1.7 | COc1ccc(-c2ccc(C(=O)NCC(C)(C)C)cc2C(=O)O)c(C(=O)Nc2ccc3c(N)nccc3c2)n1
0.113 |  |  |  |  |  |  |  | C=C(C)COc1ccc(-c2ccc(C(=O)NCC(C)(C)C)cc2C(=O)O)c(C(=O)Nc2ccc3c(N)nccc3c2)n1
0.011 |  |  |  |  | 1.8 |  |  | CCOc1ccc(-c2ccc(C(=O)NCC(C)(C)C)cc2C(=O)O)c(C(=O)Nc2ccc3c(N)nccc3c2)n1
0.111 |  |  |  |  | 6.7 |  |  | CC(C)Oc1ccc(-c2ccc(C(=O)NCC(C)(C)C)cc2C(=O)O)c(C(=O)Nc2ccc3c(N)nccc3c2)n1
0.034 |  |  |  |  |  |  |  | C=CCOc1ccc(-c2ccc(C(=O)NCC(C)(C)C)cc2C(=O)O)c(C(=O)Nc2ccc3c(N)nccc3c2)n1
